# Tested on: Fibroblast
# Assay: Multiplex assay against human fibroblast
# Assay type: toxicity, cell-based
# How it was run: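 Values for tubulin, mitochondrial-mass and membrane-permeability phenotypes are per cents of cells with healthy nuclei. These cells were identified by CellPathfinder machine-learning gating of live cells that had been stained at seeding with Hoechst33342, BioTracker Green Microtubule Cytoskeleton Dye, MitoTracker Red and Annexin V Alexa Fluor 680 and imaged on a CQ1 microscope at 37°C and 5% CO2 after compound addition. The gating first set Hoechst high-intensity objects apart from normal cells, then split normal cells into healthy, pyknosed or fragmented nuclei, and pyknosed cells into mitotic or apoptotic.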
# [1] = 12 h, 1 µM, compound concentration 1 uM, replicate 1
# [2] = 12 h, 1 µM, compound concentration 1 uM, replicate 2
# [3] = 12 h, 10 µM, compound concentration 10 uM, replicate 1
# [4] = 12 h, 10 µM, compound concentration 10 uM, replicate 2
# [5] = 24 h, 1 µM, compound concentration 1 uM, replicate 1
# [6] = 24 h, 1 µM, compound concentration 1 uM, replicate 2
# [7] = 24 h, 10 µM, compound concentration 10 uM, replicate 1
# [8] = 24 h, 10 µM, compound concentration 10 uM, replicate 2
# [9] = 48 h, 1 µM, compound concentration 1 uM, replicate 1
# [10] = 48 h, 1 µM, compound concentration 1 uM, replicate 2
# [11] = 48 h, 10 µM, compound concentration 10 uM, replicate 1
# [12] = 48 h, 10 µM, compound concentration 10 uM, replicate 2
smiles,measurement,setting,value
COc1ccc2c(c1)C(C(=O)N(Cc1ccc(N(C)C)cc1)c1ccc(C(C)C)cc1)CCC2.Cl (configuration not stated),Population Apoptotic (%),[1],57%
same,Population Fragmented Nuclei (%),[1],15%
same,Population Healthy Nuclei (%),[1],72%
same,Population Hoechst High Intensity Objects (%),[1],1%
same,Population Membrane Permeable-Phenotype (%),[1],1%
same,Population Mitochondria Different-Phenotype (%),[1],7%
same,Population Mitotic Cells (%),[1],42%
same,Population Normal (%),[1],98%
same,Population Pyknosed Nuclei (%),[1],11%
same,Population Tubulin-Different-Phenotype (%),[1],22%
same,Total Cell Count,[1],163
same,Population Apoptotic (%),[2],45%
same,Population Fragmented Nuclei (%),[2],20%
same,Population Healthy Nuclei (%),[2],55%
same,Population Hoechst High Intensity Objects (%),[2],5%
same,Population Membrane Permeable-Phenotype (%),[2],5%
same,Population Mitochondria Different-Phenotype (%),[2],15%
same,Population Mitotic Cells (%),[2],54%
same,Population Normal (%),[2],94%
same,Population Pyknosed Nuclei (%),[2],23%
same,Population Tubulin-Different-Phenotype (%),[2],57%
same,Total Cell Count,[2],138
same,Population Apoptotic (%),[3],58%
same,Population Fragmented Nuclei (%),[3],17%
same,Population Healthy Nuclei (%),[3],69%
same,Population Hoechst High Intensity Objects (%),[3],1%
same,Population Membrane Permeable-Phenotype (%),[3],0%
same,Population Mitochondria Different-Phenotype (%),[3],12%
same,Population Mitotic Cells (%),[3],41%
same,Population Normal (%),[3],98%
same,Population Pyknosed Nuclei (%),[3],13%
same,Population Tubulin-Different-Phenotype (%),[3],67%
same,Total Cell Count,[3],181
same,Population Apoptotic (%),[4],53%
same,Population Fragmented Nuclei (%),[4],38%
same,Population Healthy Nuclei (%),[4],51%
same,Population Hoechst High Intensity Objects (%),[4],2%
same,Population Membrane Permeable-Phenotype (%),[4],6%
same,Population Mitochondria Different-Phenotype (%),[4],14%
same,Population Mitotic Cells (%),[4],46%
same,Population Normal (%),[4],97%
same,Population Pyknosed Nuclei (%),[4],10%
same,Population Tubulin-Different-Phenotype (%),[4],77%
same,Total Cell Count,[4],148
same,Population Apoptotic (%),[5],55%
same,Population Fragmented Nuclei (%),[5],11%
same,Population Healthy Nuclei (%),[5],77%
same,Population Hoechst High Intensity Objects (%),[5],1%
same,Population Membrane Permeable-Phenotype (%),[5],0%
same,Population Mitochondria Different-Phenotype (%),[5],5%
same,Population Mitotic Cells (%),[5],44%
same,Population Normal (%),[5],98%
same,Population Pyknosed Nuclei (%),[5],11%
same,Population Tubulin-Different-Phenotype (%),[5],25%
same,Total Cell Count,[5],156
same,Population Fragmented Nuclei (%),[6],19%
same,Population Healthy Nuclei (%),[6],59%
same,Population Hoechst High Intensity Objects (%),[6],3%
same,Population Membrane Permeable-Phenotype (%),[6],2%
same,Population Mitochondria Different-Phenotype (%),[6],11%
same,Population Normal (%),[6],96%
same,Population Pyknosed Nuclei (%),[6],20%
same,Population Tubulin-Different-Phenotype (%),[6],41%
same,Total Cell Count,[6],136
same,Population Apoptotic (%),[7],50%
same,Population Fragmented Nuclei (%),[7],17%
same,Population Healthy Nuclei (%),[7],72%
same,Population Hoechst High Intensity Objects (%),[7],3%
same,Population Membrane Permeable-Phenotype (%),[7],0%
same,Population Mitochondria Different-Phenotype (%),[7],15%
same,Population Mitotic Cells (%),[7],50%
same,Population Normal (%),[7],96%
same,Population Pyknosed Nuclei (%),[7],10%
same,Population Tubulin-Different-Phenotype (%),[7],63%
same,Total Cell Count,[7],180
same,Population Apoptotic (%),[8],42%
same,Population Fragmented Nuclei (%),[8],39%
same,Population Healthy Nuclei (%),[8],55%
same,Population Hoechst High Intensity Objects (%),[8],2%
same,Population Membrane Permeable-Phenotype (%),[8],2%
same,Population Mitochondria Different-Phenotype (%),[8],12%
same,Population Mitotic Cells (%),[8],57%
same,Population Normal (%),[8],97%
same,Population Pyknosed Nuclei (%),[8],4%
same,Population Tubulin-Different-Phenotype (%),[8],85%
same,Total Cell Count,[8],148
same,Population Apoptotic (%),[9],66%
same,Population Fragmented Nuclei (%),[9],17%
same,Population Healthy Nuclei (%),[9],75%
same,Population Hoechst High Intensity Objects (%),[9],1%
same,Population Membrane Permeable-Phenotype (%),[9],1%
same,Population Mitochondria Different-Phenotype (%),[9],3%
same,Population Mitotic Cells (%),[9],33%
same,Population Normal (%),[9],98%
same,Population Pyknosed Nuclei (%),[9],6%
same,Population Tubulin-Different-Phenotype (%),[9],27%
same,Total Cell Count,[9],180
same,Population Apoptotic (%),[10],52%
same,Population Fragmented Nuclei (%),[10],26%
same,Population Healthy Nuclei (%),[10],61%
same,Population Membrane Permeable-Phenotype (%),[10],5%
same,Population Mitochondria Different-Phenotype (%),[10],13%
same,Population Mitotic Cells (%),[10],47%
same,Population Pyknosed Nuclei (%),[10],12%
same,Population Tubulin-Different-Phenotype (%),[10],46%
same,Total Cell Count,[10],152
same,Population Apoptotic (%),[11],71%
same,Population Fragmented Nuclei (%),[11],21%
same,Population Healthy Nuclei (%),[11],71%
same,Population Hoechst High Intensity Objects (%),[11],4%
same,Population Membrane Permeable-Phenotype (%),[11],0%
same,Population Mitochondria Different-Phenotype (%),[11],8%
same,Population Mitotic Cells (%),[11],28%
same,Population Normal (%),[11],95%
same,Population Pyknosed Nuclei (%),[11],7%
same,Population Tubulin-Different-Phenotype (%),[11],71%
same,Total Cell Count,[11],203
same,Population Apoptotic (%),[12],75%
same,Population Fragmented Nuclei (%),[12],45%
same,Population Healthy Nuclei (%),[12],52%
same,Population Hoechst High Intensity Objects (%),[12],0%
same,Population Membrane Permeable-Phenotype (%),[12],3%
same,Population Mitotic Cells (%),[12],25%
same,Population Normal (%),[12],99%
same,Population Pyknosed Nuclei (%),[12],2%
same,Population Tubulin-Different-Phenotype (%),[12],81%
same,Total Cell Count,[12],174

# Reference: ChEMBL document CHEMBL5058577, “EUbOPEN Chemogenomics Library 2 (Multiplex)” (2022)
